Our source for the IC50 and Activity values is ChEMBL document CHEMBL1137523, “Efficient one-pot synthesis of biologically active polysubstituted aromatic amines” (Bioorg Med Chem, 2007).

The test system of assay [1] is L929. Put plainly: Growth inhibition of mouse L929 cells after 5 days by MTT assay. Type of assay: functional, cell-based. The note with it: L929, 120 h. Put shortly: (§1)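 L-929 cells (DSMZ) were grown in DME with 10% newborn calf serum at 37 °C, 10% CO2, in humid air. In microtiter plates, a suspension of 50,000 cells/mL was added to a serial dilution of inhibitor (2:1 cell suspension to dilution). Metabolic activity per well was read by MTT after 5 days.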
On the technique in general: Tetrazolium assays rely on reduction of a dye to a coloured formazan, in cell work by metabolically active cells.

For assay [2], the system named is L929. Put plainly: Growth inhibition of mouse L929 cells below 40 ug/mL after 5 days by MTT assay. Type of assay: functional, cell-based. A digest of the protocol:
as §1

Another assay deals with Potorous tridactylus. The assay is described as follows: Effect on cell morphology in PtK2 potoroo cells assessed as changes in morphology at 50 ug/mL after 18 hrs.

≈ marks a conversion by molar mass, not a printed value. Calls of active or inactive are those of the source. No cut-off for these calls is given here. Bounds are passed on as bounds.

Consider `COc1ccc(N(Cc2ccccc2)Cc2ccccc2)cc1`, for which 12 mg/L (≈ 39.6 µM) corresponded to half-maximal inhibition in the assay with L929 [1] (IC50).
`Cc1ccc(N(Cc2ccccc2)Cc2ccccc2)cc1` registered an IC50 with L929 [1] of 11 mg/L (≈ 38.3 µM).
In the case of `COc1ccc(N(CC(C)C)CC(C)C)cc1`, the IC50 in the assay on L929 [1] came to 25 mg/L (≈ 106 µM).
For `COc1ccc(N(Cc2ccc([N+](=O)[O-])cc2)Cc2ccccc2OC)cc1`, in the assay with L929 [1], the IC50 was > 40 mg/L.
For the compound `COc1ccc(NCc2ccc([N+](=O)[O-])cc2)cc1`, in the assay with L929 [1], the IC50 was > 40 mg/L.
Take `Cc1ccc(NCc2ccccc2)cc1` [N-BENZYL-4-METHYLANILINE]: the IC50 with L929 [1] is > 40 mg/L. For the same compound, in the assay on L929 [2], the result was inactive.
In the case of `COc1ccc(NCC(C)C)cc1`, the IC50 in the assay with L929 [1] is > 40 mg/L. The outcome in the assay with L929 [2] was inactive.
For the compound `COc1ccc(N(Cc2ccccc2)CC(C)C)cc1`, the concentration for half-maximal inhibition (IC50) in the assay on L929 [1] amounted to 10 mg/L (≈ 37.1 µM).
In the case of `Cc1ccc(N(Cc2ccccc2)CC(C)C)cc1`, the IC50 in the assay on L929 [1] worked out at 5 mg/L (≈ 19.7 µM). In the assay on Potorous tridactylus, the outcome was Active.
In the assay with L929 [1], `CCCCCCCCCNc1ccc(OC)cc1` returned an IC50 of 12 mg/L (≈ 48.1 µM).
As to `COc1ccc(N(Cc2ccc([N+](=O)[O-])cc2)CC(C)C)cc1`, in the assay on L929 [1], the IC50 is > 40 mg/L. The result in the assay on L929 [2] was inactive.
For the compound `O=C(O)Cc1ccc(NCc2ccccc2)cc1`, the IC50 in the assay on L929 [1] is > 40 mg/L.
In the case of `COc1ccc(NC(C)c2ccco2)cc1` (stereo unspecified), in the assay on L929 [1], the half-maximal inhibitory concentration (IC50) is 40 mg/L (≈ 184 µM).
Take `c1ccc(CNc2ccccn2)cc1`: in the assay with L929 [1], the midpoint of inhibition, the IC50, lay at 35 mg/L (≈ 190 µM).
In turn, `COc1ccc(NCc2ccccc2OC)cc1` registered an IC50 in the assay with L929 [1] of 25 mg/L (≈ 103 µM).
For the compound `CCCCCCCCCN(CC(C)C)c1ccc(OC)cc1`, the IC50 with L929 [1] stood at 20 mg/L (≈ 65.5 µM).
In the assay on L929 [1], `COc1ccc(NC(C)c2ccsc2)cc1` (stereo unspecified) displayed an IC50 of 30 mg/L (≈ 129 µM).
As to `COc1ccc(NC(C)c2ccccc2)cc1` (stereo unspecified), the IC50 in the assay with L929 [1] stood at 30 mg/L (≈ 132 µM).
In the case of `Cc1ccc(N(CC(C)C)CC(C)C)cc1`, 13 mg/L (≈ 59.3 µM) corresponded to half-maximal inhibition in the assay with L929 [1] (IC50).
For `COc1ccc(N(Cc2ccccc2)Cc2ccccc2OC)cc1`, the IC50 in the assay on L929 [1] is > 40 mg/L. The outcome in the assay with L929 [2] was inactive.
The compound `COc1ccc(N(Cc2ccccc2OC)CC(C)C)cc1` yielded an IC50 with L929 [1] of 15 mg/L (≈ 50.1 µM).
The compound `CC(=O)c1ccc(NCc2ccccc2)cc1` registered an IC50 in the assay on L929 [1] of 22 mg/L (≈ 97.7 µM).
Compound `O=[N+]([O-])c1cc(O)ccc1NCc1ccccc1` showed an IC50 in the assay with L929 [1] of 9 mg/L (≈ 36.8 µM). Besides, the outcome in the assay on Potorous tridactylus was Active.
Take `COc1ccc(CNc2ccc(O)c([N+](=O)[O-])c2)cc1`: the concentration for half-maximal inhibition (IC50) in the assay with L929 [1] was 20 mg/L (≈ 72.9 µM).
On the same count and under the same terms, as for `COc1ccc(N(Cc2ccccc2)Cc2ccc([N+](=O)[O-])cc2)cc1`, the figure is > 40 mg/L.

Usually IC50 stands for the concentration that gives 50% inhibition.
